EBI2 block: EBI2 receptor antagonists, beta-arrestin recruitment, primary screen, cell-based, luminescence, 7a,25-OHC stimulation, uHTS; G-protein coupled receptor 183 (Homo sapiens), P32249; 7a,25-OHC stimulated; inhibition, % at 5 µM; 0.81% of 360,000 active; AID 651636, 2012; in the data active = inhibition above about 38%;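 also: enzyme fragment complementation signal reports receptor beta-arrestin coupling in cells; 0% = agonist plus DMSO wells and 100% = wells without agonist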
Target sequence (P32249 whole entry, looked up, the tested form may be a part): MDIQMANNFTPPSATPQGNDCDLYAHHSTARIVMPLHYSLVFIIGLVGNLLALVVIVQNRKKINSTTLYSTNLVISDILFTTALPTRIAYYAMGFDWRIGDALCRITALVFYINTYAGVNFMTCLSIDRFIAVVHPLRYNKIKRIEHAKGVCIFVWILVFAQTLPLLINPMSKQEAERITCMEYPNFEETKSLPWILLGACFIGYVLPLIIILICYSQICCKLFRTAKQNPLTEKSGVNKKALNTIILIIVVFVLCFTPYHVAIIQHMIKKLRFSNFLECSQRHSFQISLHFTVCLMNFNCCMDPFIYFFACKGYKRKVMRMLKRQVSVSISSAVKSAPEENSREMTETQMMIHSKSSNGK
MC4R antag cAMP: MC4R antagonists of cAMP signaling, primary screen, cell-based, TR-FRET, antagonist arm of biased-ligand search | Melanocortin receptor 4 (Homo sapiens), P32245 | MC4R-expressing cells, MTII-stimulated cAMP, LANCE TR-FRET | inhibition, % at 6.5 µM | 0.48% of 360,000 active | AID 540295, 2011;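 active = inhibition above its plate's cutoff, the mean of tested wells on that plate plus 3 SD, cut at about 29% in these data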;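 also: 0% = Melanotan II alone and 100% = Melanotan II plus saturating MCL0020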
Target sequence (P32245 whole entry, looked up): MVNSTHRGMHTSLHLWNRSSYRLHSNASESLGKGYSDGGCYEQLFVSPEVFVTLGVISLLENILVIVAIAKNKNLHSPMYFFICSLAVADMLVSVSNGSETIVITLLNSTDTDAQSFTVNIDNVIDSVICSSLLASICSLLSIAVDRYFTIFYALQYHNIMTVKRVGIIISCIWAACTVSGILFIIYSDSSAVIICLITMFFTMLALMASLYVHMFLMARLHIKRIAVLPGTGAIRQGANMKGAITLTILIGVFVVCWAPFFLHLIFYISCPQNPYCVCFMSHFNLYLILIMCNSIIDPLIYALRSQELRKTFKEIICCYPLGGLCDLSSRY
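Test system: U2OS cells stably expressing human melanocortin 4 receptor (MC4R); also added: Melanotan II challenge; compound: 6.5 µM single dose; timing: 30-min compound preincubation, 1-h Melanotan II challenge, 1-h detection, room temperature; signal: Eu-cAMP/anti-cAMP TR-FRET, emission 671 nm; repeats: one well per compound, no replicates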
m5-HT2A agonist: mouse Htr2a agonists via beta-arrestin recruitment, primary screen, cell-based, luminescence. CHO-K1 mHTR2A beta-arrestin complementation; percent of 30 µM serotonin response. activation, % at 7.6 µM. 0.66% of 360,000 active;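 active = activation above a run cutoff, the mean activation of all tested compounds plus 3 SD, cut at about 14% in these data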;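 also: 0% = plate median of compound wells and 100% = 30 µM serotonin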
MC4R barr agon: MC4R agonists recruiting beta-arrestin, primary screen, cell-based, luminescence, agonist arm of biased-ligand search. U2OS MC4R beta-arrestin complementation; percent of melanotan II response, DMSO zero. activation, % at 8.9 µM. 0.98% of 360,000 active. AID 540308, 2011;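 active = activation above a per-plate cutoff, the mean activation of sample wells on that plate plus 3 SD, cut at about 8% in these data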
cAMP nonselect: nonselective cAMP signaling inhibitors, parental cells, counter-screen for MC4R biased antagonist project, cell-based, TR-FRET, U2OS, forskolin, triplicate; 26% of 1,600 active; shares compounds with MC4R antag cAMP; inhibition, % at 6.5 µM; LANCE TR-FRET;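 active = mean inhibition over triplicates above the low-control well mean plus 3 SD, set per campaign, cut at about 13% in these data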;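 also: signal is single emission at 671 nm which falls as cellular cAMP rises; 0% = forskolin-stimulated wells and 100% = buffer without forskolin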
MC4R antag conf: MC4R cAMP antagonists, retest, confirmation, cell-based, TR-FRET; shares compounds with MC4R antag cAMP; MC4R-expressing cells, MTII-stimulated cAMP; inhibition, % at 6.5 µM; 27% of 1,600 active; AID 602195, 2012; in the data active = inhibition above about 29%;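 also: 0% = agonist stimulated wells alone and 100% = agonist stimulated wells plus saturating reference antagonist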
MC4R barr conf: MC4R beta-arrestin agonists, retest, confirmation, cell-based, luminescence, U2OS. shares compounds with MC4R barr agon. U2OS MC4R beta-arrestin recruitment; scaled DMSO 0%, Melanotan II 100%. activation, % at 8.9 µM. 31% of 2,400 active;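 active = mean activation across replicates above the hit cutoff set in the earlier primary screen, cut at about 8% in these data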
MOR DOR agonist: agonists of MOR-DOR heterodimerization, counter-screen for MC4R biased agonist project, cell-based, luminescence | shares compounds with MC4R barr agon | activation, % at 9.2 µM | 5.8% of 2,400 active | U2OS PathHunter beta-arrestin, beta-gal luminescence; percent of deltorphin B response, DMSO zero;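 active = mean activation across replicates exceeds the hit threshold derived in the earlier primary screen, cut at about 18% in these data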;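 also: 100% = deltorphin B at 0.9 µM final and 0% = DMSO alone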
MOR ag counter: OPRM1 agonists via beta-arrestin recruitment, confirmation, counter-screen for mouse HTR2A agonist project, cell-based, luminescence, single concentration; AID 624380, 2012; activation, % at 9.3 µM; 5.3% of 2,300 active; shares compounds with m5-HT2A agonist; U2OS OPRM1 beta-arrestin PathHunter; DMSO 0%, DAMGO 9.3 µM 100%;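 active = mean activation above the mean of DMSO-only wells plus 3 SD, cut at about 0.5% in these data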
m5-HT2A ag conf: mouse HTR2A agonists, beta-arrestin recruitment, confirmation, cell-based, luminescence, CHO-K1 PathHunter, triplicate; shares compounds with m5-HT2A agonist; DMSO 0%, 30 µM serotonin 100%; activation, % at 7.6 µM; 19% of 2,300 active; AID 624381, 2012;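 active = mean activation across triplicates above the hit threshold derived in the original primary screen, cut at about 15% in these data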
EBI2 antag conf: EBI2 antagonist hit retest, beta-arrestin, confirmation, cell-based, single concentration, luminescence, 7a,25-OHC stimulation. shares compounds with EBI2 block. 7a,25-OHC antagonism. inhibition, % at 5 µM. 29% of 2,400 active;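 active = inhibition of at least 50%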
EBI2 ag: EBI2 agonist activity of antagonist hits, confirmation, counter-screen for EBI2 antagonist project, cell-based, single concentration, agonist mode, luminescence; activation, % at 5 µM; AID 652000, 2013; EBI2-expressing cells, 60 min; 0% vehicle, 100% 7α,25-dihydroxycholesterol control; 2,400 tested, under 10 active; shares compounds with EBI2 block;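 active = activation of at least 50%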
bGal counter: E. coli beta-galactosidase enzyme inhibition, confirmation, counter-screen for EBI2 antagonist project, biochemical, luminescence, single concentration; shares compounds with EBI2 block; 1% of 2,400 active; inhibition, % at 5 µM; purified beta-galactosidase, luminescent Galacton Star, 15 min; AID 652176, 2013;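 active = replicate-average signal at least 3 plate SD below neutral wells, shown as high inhibition, flagging enzyme-inhibiting false positives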;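 also: 0% = DMSO wells with enzyme and 100% = wells lacking enzyme; higher means stronger loss of beta-gal luminescence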
Starred values were filed as active, the others as inactive; · = not tested or not shown. The list is not random: actives were taken first. Their share in the collection is about 2.8%.

SMILES	EBI2 block	MC4R antag cAMP	m5-HT2A agonist	MC4R barr agon	MOR ag counter	m5-HT2A ag conf	others
Cc1cccc(CNCCc2c[nH]c3ccccc23)c1	6	-4	33*	2	0	15*
CCCCOC(=O)COc1cc(C)cc2oc(=O)c3c(c12)CCC3	-2	4	-5	-2	·	·
O=[N+]([O-])c1ccccc1CNCCc1c[nH]c2ccccc12	-7	-5	2	1	·	·
Fc1cccc(CNCCc2c[nH]c3ccccc23)c1	7	14	35*	1	0	39*
O=[N+]([O-])c1ccc(N2CCCNCC2)c2ncccc12	-4	1	38*	-2	-1	22*
CC1CC2C(C(O)CC3(C)C(O)CCC23)C2(C)CCC(=O)C=C12 (stereo unspecified)	2	-2	-2	-1	·	·
O=P1(Oc2ccccc2)C[C@@H](O)[C@@H](O)[C@H](COCc2ccccc2)O1 (stereo partly specified)	-2	10	0	0	·	·
Cc1cccc(CCNCc2cc3cccc(C)c3[nH]c2=O)c1	-2	-1	21*	1	-1	6
CCCN1CCC[C@@H]2Cc3[nH]ncc3C[C@H]21	5	3	42*	-1	-1	171*
CCOC(=O)c1c(/N=C/C2C(=O)NC(=S)NC2=O)sc2c1CCC2	-8	5	5	2	·	·
COc1ccc2[nH]cc(CCN(C)C)c2c1	1	4	49*	1	-1	36*
O=C(C(Cc1ccccc1)NS(=O)(=O)c1ccc(F)cc1)N1CCC2(CC1)OCCO2 (stereo unspecified)	10	0	17*	-1	-1	1
CC12CN3CC(c4ccccc4)(CN(C1)C31CCCCC1)C2=O	-8	12	16*	1	0	0
O=C(O)CCCc1ccc(N(CCCl)CCCl)cc1	0	2	-2	0	·	·
CSc1cccc(NP2(=O)OCC(C)([N+](=O)[O-])CO2)c1 (stereo unspecified)	-5	5	-2	-1	·	·
Cc1cc2oc(=O)cc(-c3cc4ccccc4o3)c2cc1OC(=O)N(C)C	6	-7	-9	17*	·	·	MC4R barr conf=0;MOR DOR agonist=3
OC(CNCCc1c[nH]c2ccccc12)C(F)(F)F (stereo unspecified)	-9	1	-3	0	·	·
COc1cc(/C=C2\C(=O)NC(=O)N(c3ccccc3)C2=O)cc(OC)c1OC	-5	15	15*	-1	0	-2
O=C(NC(Cc1ccccc1)C(=O)N1CCC2(CC1)OCCO2)C1CCCCC1 (stereo unspecified)	-6	0	-5	-3	·	·
CC12CCC3C(CC=C4CC(O)CCC43C)C1C/C(=C\c1cccc(F)c1)C2=O (stereo unspecified)	46*	5	1	14*	·	·	MC4R barr conf=7;MOR DOR agonist=6;EBI2 antag conf=5;EBI2 ag=0;bGal counter=-8
COc1ccc(OC(=O)N(C)C[C@@H]2OCc3ccccc3-c3c(n(C)c4ccccc34)C(=O)N([C@H](C)CO)C[C@@H]2C)cc1	-4	6	-1	-1	·	·
O=c1[nH]cnc2nc(-c3ccc(N(CCCl)CCCl)cc3)[nH]c12	-11	14	0	9.8*	·	·	MC4R barr conf=13*;MOR DOR agonist=19*
c1ccc2c(c1)CN(Cc1ccc3c(c1)OCO3)Cc1cnnn1-2	6	7	-3	-1	·	·
CN1C(=O)C(c2ccccc2)C(=O)N(C)C1=O	-4	30*	2	2	·	·	cAMP nonselect=-1;MC4R antag conf=12
C=CCOC(=O)COc1cc(C)cc2oc(=O)c3c(c12)CCC3	5	3	-1	11*	·	·	MC4R barr conf=9.0*;MOR DOR agonist=5
SMILES	EBI2 block	MC4R antag cAMP	m5-HT2A agonist	MC4R barr agon	MOR ag counter	m5-HT2A ag conf	others
N#Cc1c(/N=C/C2C(=O)NC(=S)NC2=O)sc2c1CCCC2	-2	3	15*	-1	-1	36*
O=[N+]([O-])c1ccc(N2CCCCC2)c2ncccc12	15	-9	-4	-2	·	·
O=C1CN=C(c2ccc(Cl)cc2)c2oc3ccccc3c2N1	-18	-7	1	11*	·	·	MC4R barr conf=2;MOR DOR agonist=9
NS(=O)(=O)c1ccc(-c2ccc(C=C3C(=O)NC(=O)NC3=O)o2)cc1	3	-1	-2	2	·	·
CS(=O)(=O)c1ccc(C2=C(CNC(=O)c3cccs3)[C@H]3CC[C@@H](C2)N3Cc2ccccc2)cc1	-5	2	1	-2	·	·
CCOC(=O)CNC(=O)N1Cc2ccccc2-n2nncc2C1	-7	-4	5	2	·	·
